Results: publication PMC6988732 (The Biochemical journal, 2013)

Tests used:
Type in all cases: cell-based
[1] = biological target: full-length PKCθ Y239A (Mus musculus, UniProt Q02111, Y239A); test: Membrane translocation in HEK-293 cells; conditions: 50 nM PMA, 2 h
[2] = biological target: full-length PKCθ T243A (Mus musculus, UniProt Q02111, T243A); test: Membrane translocation in HEK-293 cells; conditions: 50 nM PMA, 2 h
[3] = biological target: full-length PKCθ W253G (Mus musculus, UniProt Q02111, W253G); test: Membrane translocation in HEK-293 cells; conditions: 50 nM PMA, 2 h
[4] = biological target: full-length PKCθ L255G (Mus musculus, UniProt Q02111, L255G); test: Membrane translocation in HEK-293 cells; conditions: 50 nM PMA, 2 h
[5] = biological target: full-length PKCθ Q258G (Mus musculus, UniProt Q02111, Q258G); test: Membrane translocation in HEK-293 cells; conditions: 50 nM PMA, 2 h
[6] = biological target: GFP–PKCθ wild-type (Mus musculus, UniProt Q02111); test: Confocal translocation in living LNCaP cells
Summary of the method: (§1)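 Mouse full-length PKCθ (wild-type or C1B point mutant) carrying a C-terminal EGFP tag via a GGNSGG spacer, transfected into LNCaP prostate cancer cells. Living cells were exposed to PMA and imaged by confocal microscopy over a time course. Membrane/cytoplasm intensity ratios were quantified from the images; means ± S.E.M., with images typical of three to four independent experiments.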

[7] = biological target: GFP–PKCθ Y239A (Mus musculus, UniProt Q02111, Y239A); test: Confocal translocation in living LNCaP cells
Summary of the method: as §1

[8] = biological target: GFP–PKCθ T243A (Mus musculus, UniProt Q02111, T243A); test: Confocal translocation in living LNCaP cells
Summary of the method: as §1

[9] = biological target: GFP–PKCθ W253G (Mus musculus, UniProt Q02111, W253G); test: Confocal translocation in living LNCaP cells
Summary of the method: as §1

[10] = biological target: GFP–PKCθ L255G (Mus musculus, UniProt Q02111, L255G); test: Confocal translocation in living LNCaP cells
Summary of the method: as §1

[11] = biological target: GFP–PKCθ Q258G (Mus musculus, UniProt Q02111, Q258G); test: Confocal translocation in living LNCaP cells
Summary of the method: as §1

[12] = 100 nM PMA (second block, r6-r8), 5 min
[13] = 100 nM PMA (second block, r6-r8), 10 min
[14] = 100 nM PMA (second block, r6-r8), 20 min
[15] = 100 nM PMA as printed (first block, r3-r5), 5 min
[16] = 100 nM PMA as printed (first block, r3-r5), 10 min
[17] = 100 nM PMA as printed (first block, r3-r5), 20 min

Chain of GFP–PKCθ Q258G (Q02111 whole entry Q258G): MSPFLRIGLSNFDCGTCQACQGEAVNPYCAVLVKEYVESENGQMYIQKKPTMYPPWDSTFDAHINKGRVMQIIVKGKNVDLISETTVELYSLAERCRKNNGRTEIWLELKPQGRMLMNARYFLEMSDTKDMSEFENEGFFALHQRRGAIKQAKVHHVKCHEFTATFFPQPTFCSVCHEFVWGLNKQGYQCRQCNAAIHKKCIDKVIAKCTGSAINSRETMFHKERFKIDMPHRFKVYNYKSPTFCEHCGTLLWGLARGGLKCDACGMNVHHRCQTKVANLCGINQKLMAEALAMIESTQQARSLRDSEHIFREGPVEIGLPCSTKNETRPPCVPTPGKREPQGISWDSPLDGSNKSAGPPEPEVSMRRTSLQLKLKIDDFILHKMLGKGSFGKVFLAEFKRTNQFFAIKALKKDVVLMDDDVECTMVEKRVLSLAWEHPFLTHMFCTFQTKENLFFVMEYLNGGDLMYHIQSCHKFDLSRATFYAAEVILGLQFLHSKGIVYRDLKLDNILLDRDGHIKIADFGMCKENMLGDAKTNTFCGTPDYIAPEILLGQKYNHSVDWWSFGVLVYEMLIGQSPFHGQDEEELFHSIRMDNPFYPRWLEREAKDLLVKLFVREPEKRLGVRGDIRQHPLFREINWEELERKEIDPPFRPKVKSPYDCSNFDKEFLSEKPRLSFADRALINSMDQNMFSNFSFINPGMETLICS
Chain of GFP–PKCθ wild-type (Q02111 whole entry): as the sequence (Q02111 whole entry Q258G) above, with G258Q counted along it
Chain of GFP–PKCθ Y239A (Q02111 whole entry Y239A): as the sequence (Q02111 whole entry Q258G) above, with Y239A, G258Q counted along it
Chain of GFP–PKCθ W253G (Q02111 whole entry W253G): as the sequence (Q02111 whole entry Q258G) above, with W253G, G258Q counted along it
Chain of GFP–PKCθ T243A (Q02111 whole entry T243A): as the sequence (Q02111 whole entry Q258G) above, with T243A, G258Q counted along it
Chain of GFP–PKCθ L255G (Q02111 whole entry L255G): as the sequence (Q02111 whole entry Q258G) above, with L255G, G258Q counted along it
Chain of full-length PKCθ Q258G (Q02111 whole entry Q258G): as the sequence (Q02111 whole entry Q258G) above
Chain of full-length PKCθ Y239A (Q02111 whole entry Y239A): as the sequence (Q02111 whole entry Q258G) above, with Y239A, G258Q counted along it
Chain of full-length PKCθ W253G (Q02111 whole entry W253G): as the sequence (Q02111 whole entry Q258G) above, with W253G, G258Q counted along it
Chain of full-length PKCθ T243A (Q02111 whole entry T243A): as the sequence (Q02111 whole entry Q258G) above, with T243A, G258Q counted along it
Chain of full-length PKCθ L255G (Q02111 whole entry L255G): as the sequence (Q02111 whole entry Q258G) above, with L255G, G258Q counted along it

SMILES: CCCCCCCCCCCCCC(=O)O[C@@H]1[C@@H](C)[C@@]2(O)[C@@H](C=C(CO)C[C@]3(O)C(=O)C(C)=C[C@@H]23)[C@@H]2C(C)(C)[C@]12OC(C)=O [PMA]
- reduction in membrane translocation compared with the wild-type [1]: 17.1%
- reduction in membrane translocation compared with the wild-type [2]: 12.5%
- reduction in membrane translocation compared with the wild-type [3]: 14.8%
- reduction in membrane translocation compared with the wild-type [4]: 19.4%
- reduction in membrane translocation compared with the wild-type [5]: 21.6%
- Membrane/cytoplasmic intensity ratio, PKCθ WT ([6]; 10 nM PMA, 5 min): 1.0 ± 0.1
- Membrane/cytoplasmic intensity ratio, PKCθ WT ([6]; 10 nM PMA, 10 min): 1.0 ± 0.1
- Membrane/cytoplasmic intensity ratio, PKCθ WT ([6]; 10 nM PMA, 20 min): 1.2 ± 0.4
- time to marked translocation to the plasma membrane ([6]; 100 nM PMA): ≤ 2 min
- Membrane/cytoplasmic intensity ratio, PKCθ WT [6, 12]: 8.1 ± 1.2
- Membrane/cytoplasmic intensity ratio, PKCθ WT [6, 13]: 6.5 ± 0.7
- Membrane/cytoplasmic intensity ratio, PKCθ WT [6, 14]: 5.4 ± 0.5
- Membrane/cytoplasmic intensity ratio, PKCθ WT [6, 15]: 14.5 ± 2.2
- Membrane/cytoplasmic intensity ratio, PKCθ WT [6, 16]: 11.3 ± 2.1
- Membrane/cytoplasmic intensity ratio, PKCθ WT [6, 17]: 12.1 ± 2.2
- Membrane/cytoplasmic intensity ratio, PKCθ Y239A ([7]; 10 nM PMA, 5 min): 1.1 ± 0.0
- Membrane/cytoplasmic intensity ratio, PKCθ Y239A ([7]; 10 nM PMA, 10 min): 1.1 ± 0.1
- Membrane/cytoplasmic intensity ratio, PKCθ Y239A ([7]; 10 nM PMA, 20 min): 1.0 ± 0.0
- Membrane/cytoplasmic intensity ratio, PKCθ Y239A [7, 12]: 1.7 ± 0.4
- Membrane/cytoplasmic intensity ratio, PKCθ Y239A [7, 13]: 2.3 ± 0.8
- Membrane/cytoplasmic intensity ratio, PKCθ Y239A [7, 14]: 2.3 ± 0.5
- Membrane/cytoplasmic intensity ratio, PKCθ Y239A [7, 15]: 3.8 ± 1.8
- Membrane/cytoplasmic intensity ratio, PKCθ Y239A [7, 16]: 4.2 ± 1.6
- Membrane/cytoplasmic intensity ratio, PKCθ Y239A [7, 17]: 5 ± 0.4
- Membrane/cytoplasmic intensity ratio, PKCθ T243A ([8]; 10 nM PMA, 5 min): 1.0 ± 0.0
- Membrane/cytoplasmic intensity ratio, PKCθ T243A ([8]; 10 nM PMA, 10 min): 1.3 ± 0.2
- Membrane/cytoplasmic intensity ratio, PKCθ T243A ([8]; 10 nM PMA, 20 min): 1.7 ± 0.1
- time by which translocation was largely complete ([8]; 100 nM PMA): ≤ 5 min
- Membrane/cytoplasmic intensity ratio, PKCθ T243A [8, 12]: 3.6 ± 1.1
- Membrane/cytoplasmic intensity ratio, PKCθ T243A [8, 13]: 3.7 ± 0.8
- Membrane/cytoplasmic intensity ratio, PKCθ T243A [8, 14]: 3.1 ± 0.6
- Membrane/cytoplasmic intensity ratio, PKCθ T243A [8, 15]: 10.3 ± 1.9
- Membrane/cytoplasmic intensity ratio, PKCθ T243A [8, 16]: 9.9 ± 1.5
- Membrane/cytoplasmic intensity ratio, PKCθ T243A [8, 17]: 7.4 ± 1.5
- Membrane/cytoplasmic intensity ratio, PKCθ W253G ([9]; 10 nM PMA, 5 min): 1.0 ± 0.1
- Membrane/cytoplasmic intensity ratio, PKCθ W253G ([9]; 10 nM PMA, 10 min): 1.1 ± 0.1
- Membrane/cytoplasmic intensity ratio, PKCθ W253G ([9]; 10 nM PMA, 20 min): 1.2 ± 0.2
- Membrane/cytoplasmic intensity ratio, PKCθ W253G [9, 12]: 1.9 ± 0.4
- Membrane/cytoplasmic intensity ratio, PKCθ W253G [9, 13]: 3.0 ± 0.7
- Membrane/cytoplasmic intensity ratio, PKCθ W253G [9, 14]: 2.6 ± 0.6
- Membrane/cytoplasmic intensity ratio, PKCθ W253G [9, 15]: 11.4 ± 3.6
- Membrane/cytoplasmic intensity ratio, PKCθ W253G [9, 16]: 12.7 ± 3.9
- Membrane/cytoplasmic intensity ratio, PKCθ W253G [9, 17]: 13.2 ± 5.0
- Membrane/cytoplasmic intensity ratio, PKCθ L255G ([10]; 10 nM PMA, 5 min): 1.1 ± 0.1
- Membrane/cytoplasmic intensity ratio, PKCθ L255G ([10]; 10 nM PMA, 10 min): 1.1 ± 0.1
- Membrane/cytoplasmic intensity ratio, PKCθ L255G ([10]; 10 nM PMA, 20 min): 1.1 ± 0.0
- Membrane/cytoplasmic intensity ratio, PKCθ L255G [10, 12]: 1.3 ± 0.1
- Membrane/cytoplasmic intensity ratio, PKCθ L255G [10, 13]: 1.6 ± 0.2
- Membrane/cytoplasmic intensity ratio, PKCθ L255G [10, 14]: 2.3 ± 0.4
- Membrane/cytoplasmic intensity ratio, PKCθ L255G [10, 15]: 4.8 ± 1.5
- Membrane/cytoplasmic intensity ratio, PKCθ L255G [10, 16]: 6.0 ± 1.2
- Membrane/cytoplasmic intensity ratio, PKCθ L255G [10, 17]: 7.2 ± 1.9
- Membrane/cytoplasmic intensity ratio, PKCθ Q258G ([11]; 10 nM PMA, 5 min): 1.2 ± 0.1
- Membrane/cytoplasmic intensity ratio, PKCθ Q258G ([11]; 10 nM PMA, 10 min): 1.1 ± 0.1
- Membrane/cytoplasmic intensity ratio, PKCθ Q258G ([11]; 10 nM PMA, 20 min): 1.1 ± 0.0
- Membrane/cytoplasmic intensity ratio, PKCθ Q258G [11, 12]: 1.0 ± 0.0
- Membrane/cytoplasmic intensity ratio, PKCθ Q258G [11, 13]: 1.1 ± 0.0
- Membrane/cytoplasmic intensity ratio, PKCθ Q258G [11, 14]: 1.1 ± 0.0
- Membrane/cytoplasmic intensity ratio, PKCθ Q258G [11, 15]: 1.2 ± 0.1
- Membrane/cytoplasmic intensity ratio, PKCθ Q258G [11, 16]: 2.0 ± 0.3
- Membrane/cytoplasmic intensity ratio, PKCθ Q258G [11, 17]: 2.1 ± 0.4
- plasma membrane translocation response ([11]; 100 nM PMA, by 20 min): little response
- plasma membrane translocation response ([11]; 1000 nM PMA, later times): partial translocation
